Bioassay records as filed in PubChem.
Sampled rows, rich in hits. Any-hit rate of the full collection: about 2.9%.
NALP1 yeast inh: NALP1 inflammasome inhibitors in reconstituted yeast, colorimetric, S. cerevisiae, triplicate retest | hit rate 0.61% among 280,000 | S. cerevisiae NALP1/ASC/caspase-1 growth, X-gal OD620, 72 h | inhibition, % at 10 µM; in the data active means inhibition mostly above about 24%, no sharp cut-off; inactive means mostly below about 32%
IMP-1 inhibitor: IMP-1 metallo-beta-lactamase inhibitors, primary screen, biochemical, epi-absorbance readout, Pseudomonas aeruginosa enzyme. metallo-beta-lactamase IMP-1 (Pseudomonas aeruginosa). purified IMP-1, nitrocefin hydrolysis, epi-absorbance fluorescence. inhibition, % at 5.6 µM. hit rate 0.45% among 290,000. AID 1556, 2009;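 active means inhibition above the mean plus 3 SD of all compounds in the same screening run, cut at about 4.5% in these data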;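 further: 0% = IMP-1 with DMSO and 100% = DMSO wells lacking enzyme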
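System: purified IMP-1 / Input: IMP-1 dispensed at 0.2 nM / Medium: 50 mM HEPES pH 7.1, 50 µM ZnSO4, 0.05% Brij 35 / Timing: 15 min enzyme–compound preincubation, then 25 min nitrocefin reaction, 25 °C / Technique: plate fluorescence quenching by hydrolysis product, ex 480/em 530 nm / Repeats: singlicate testing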
VIM-2 inh: VIM-2 metallo-beta-lactamase inhibitors, primary screen, biochemical, epi-absorbance readout, Pseudomonas aeruginosa enzyme | purified VIM-2, nitrocefin hydrolysis, epi-absorbance fluorescence | inhibition, % at 5.6 µM | hit rate 0.89% among 290,000 | AID 1527, 2009;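 active means inhibition above the mean of all tested compounds plus 3 SD, cutoff set per screening run, cut at about 7.5% in these data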;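 further: red hydrolysis product quenches plate fluorescence so inhibitors raise well fluorescence; 0% = enzyme with DMSO and 100% = DMSO without enzyme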
SUMO HTRF inh: inhibitors of in vitro SUMOylation cascade, primary screen, biochemical, HTRF, uHTS. HTRF SUMOylation assay, SAE1/SAE2 + UBC9. SUMO-conjugating enzyme UBC9 (Homo sapiens), P63279. inhibition, % at 35 µM. hit rate 0.36% among 290,000; in the data active means inhibition above about 50%, passing the limit was not always enough
Target sequence (P63279 whole entry, looked up): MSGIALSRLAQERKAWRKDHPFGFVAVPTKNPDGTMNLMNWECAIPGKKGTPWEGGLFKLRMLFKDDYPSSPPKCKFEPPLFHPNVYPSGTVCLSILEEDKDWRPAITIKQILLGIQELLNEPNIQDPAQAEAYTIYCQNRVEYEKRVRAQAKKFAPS
DNA FID counter: compounds displacing fluorescent DNA intercalator, primary screen, artefact control for HCV NS3 helicase inhibitor project, biochemical, FID fluorescence; hit rate 0.17% among 290,000; DNA fluorescent intercalator displacement; inhibition, % at 7.9 µM; AID 1845, 2009; in the data active means inhibition above about 37%;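 further: 0% = vehicle and 100% = reference compound; higher means more ethidium bromide displaced from hairpin DNA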
Mot1-301 SUMO: yeast Mot1-301 growth rescue at high temperature, primary screen, SUMOylation pathway inhibitor project, S. cerevisiae, ATP luminescence, 38.5C; S. cerevisiae Mot1-301 growth rescue; percent above DMSO median, 100 means doubled; growth rescue, % at 18.8 µM; hit rate 1% among 320,000; AID 2716, 2010;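 active means every valid replicate shows activation above 250% relative to neutral control wells; inactive means the rest, any valid replicate at or below 250%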;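 further: OY570 slx delta 5 strain wells were the positive control but not used for scaling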
* = called active by the depositor; ? = inconclusive; nt = no result given; + = active, no number.

SMILES	NALP1 yeast inh	IMP-1 inhibitor	VIM-2 inh	SUMO HTRF inh	DNA FID counter	Mot1-301 SUMO
COc1ccc(NCC(=O)N/N=C/C(C)c2ccccc2)cc1 (centres undefined)	18.7	-1.0	-1.4	-13.9	-3.4	-10.1
COc1cc(OC)c(S(=O)(=O)Nc2ccc(C)cn2)cc1NC(C)=O	25.0	0.7	0.5	-0.6	-7.2	-1.4
Cc1cc(C)nc(NC(=S)Nc2ccccc2)n1	5.5	-1.5	-4.8	-5.9	-6.7	48.6
O=C(CSc1nnc(NC(=O)c2ccc(F)cc2)s1)NCc1ccco1	11.1	-1.3	11.7*	8.9	-6.6	-0.8
O=C(Nc1nnc(-c2cccs2)o1)c1cccc(Oc2ccccc2)c1	38.2*	-2.1	-2.5	9.0	-24.4	-2.0
COc1ccc(C2(C)NC(=O)N(CC(=O)Nc3c(C)n(C)n(-c4ccccc4)c3=O)C2=O)cc1 (centres undefined)	nt	nt	nt	nt	nt	204.8
Oc1ccc(Cl)cc1-c1cc(-c2ccccc2)n[nH]1	13.9	-0.8	-4.2	-7.9	4.6	342.6*
COC(CN1C(=O)C(=O)/C(=C(/O)c2ccccc2)C1c1ccccn1)OC (centres undefined)	-3.8	-3.1	9.6*	3.8	11.6	-19.1
O=C(NCc1ccccc1)C1CCN(S(=O)(=O)c2ccc(Cl)cc2)CC1	4.8	-4.1	-4.7	1.3	-12.1	1.6
CN(C)c1ccc(-c2ccc3c(=O)c4ccccc4n(C)c3c2)cn1	4.3	1.0	12.1*	30.2	0.3	62.3
NC(=O)CSc1nc2sc3c(c2c2ncnn12)CCCC3	4.4	0.4	9.8*	3.6	-12.0	93.0
Cc1cc(C)c(NS(=O)(=O)c2ccc(NC(=O)/C=C/C(=O)O)cc2)c(C)c1	51.3*	-1.6	-1.9	-16.2	-0.5	-2.1
O=S(=O)(c1ccc(F)cc1)c1snnc1-c1ccccc1	6.5	-3.7	-1.7	2.2	-1.8	213.5
Cc1ccc(C)c(S(=O)(=O)N2CCN(C(=O)c3cc(S(=O)(=O)NCc4ccccc4)ccc3C)CC2)c1	13.1	1.1	1.7	-10.2	-49.9	113.9
Cc1cc(C(=O)NCCCC(=O)O)c(C)o1	-2.7	-2.5	-1.9	25.5	-1.4	-7.6
CN1/C(=C\C(=O)COC(=O)Cn2nnc(-c3ccccc3)n2)C(C)(C)c2ccccc21	12.5	-0.1	-1.1	-18.7	-8.8	267.8*
O=[N+]([O-])c1ccc(N/N=C/c2c[nH]c3ccccc23)cc1	1.1	-3.1	-2.6	-6.0	34.7	10.8
C(C#CCCCCCCCCC[n+]1ccccc1)#CCCCCCCCCC[n+]1ccccc1	82.1*	3.5	-1.0	-7.7	42.9*	142.9
CCOc1ccc(CC(=O)N/N=C(\C)c2cccnc2)cc1OCC	5.5	-3.0	-0.1	9.8	-32.6	-0.9
C1CN(CC23CC4CC(CC(C4)C2)C3)CCO1	37.5	0.0	0.0	6.9	3.4	344.0*
O=C(COc1ccc2c(-c3ccccc3)cc(=O)oc2c1)NCCCn1ccnc1	-1.9	-0.3	3.0	9.4	7.3	-10.9
CC1COc2c(N3CCN(C)CC3)c(F)cc3c(=O)c(C(=O)O)cn1c23 (centres undefined)	nt	nt	nt	nt	nt	-17.2
O=C(Cn1c(=O)c2cccn2c2ccccc21)NCCc1ccc(Cl)cc1	20.9	13.2*	3.3	-6.8	-24.9	-5.9
CCOc1ccc(NC(=O)c2ccc(NC(=O)c3cn4c5c(c(N6CCN(C)CC6)c(F)cc5c3=O)OCC4C)cc2)cc1 (centres undefined)	85.5*	-0.1	-1.0	2.9	6.6	8.2
CC(=O)N1c2c(cc(Br)cc2S(=O)(=O)NCc2cccnc2)CC1C (centres undefined)	6.6	-3.3	-2.1	-2.8	-6.2	4.0
SMILES	NALP1 yeast inh	IMP-1 inhibitor	VIM-2 inh	SUMO HTRF inh	DNA FID counter	Mot1-301 SUMO
COC(=O)Nc1ccc(S(=O)(=O)N2CCC(C(=O)N3CCCC(C)C3)CC2)cc1 (centres undefined)	37.8*	-1.5	-1.9	-17.7	-26.6	-20.8
Cc1nnsc1C(=O)NNS(=O)(=O)c1cc(C(F)(F)F)cc(C(F)(F)F)c1	18.6	-1.8	-4.3	-0.3	-8.8	13.7
O=C(O)COc1ccc(/C=C/C(=O)c2ccc(C3CCCCC3)cc2)cc1	5.9	-0.6	1.7	26.5	6.7	-10.2
Oc1ccc2ccccc2c1/C=N/Nc1nnc(-c2ncc[nH]2)c2ccccc12	1.7	35.6*	-3.7	-82.9	-1.2	46.2
Cn1c(C(=O)N2CCN(C(=O)c3ccco3)CC2)cc2c(=O)n3ccccc3nc21	8.3	0.1	0.5	57.7*	-9.8	nt
Cc1cc(C(=O)NNC(=O)c2ccc(F)cc2)c(C)s1	nt	nt	nt	nt	nt	4.6
c1ccc2c(c1)ncn2Cc1nnc2sc(-c3ccc4c(c3)OCO4)nn12	7.3	-1.7	9.6*	29.3	-20.4	nt
O=c1c2ccccc2oc2cc(NCCCn3ccnc3)ccc12	-13.1	-2.1	0.9	?	1.0	-25.4
COc1cc2c(=O)n(CCC(=O)NCC3CCCO3)c(=O)n(CC(=O)Nc3ccc(C)c(C)c3)c2cc1OC (centres undefined)	-5.9	-4.3	-1.6	-9.7	-47.1	10.8
CCCC1CCC(c2nc(-c3cccnc3)no2)CC1 (centres undefined)	18.3	-2.6	-0.7	-1.6	0.3	24.0
CC(C)(C)C(=O)Nc1nnc(SCC(=O)NCc2ccco2)s1	23.0	-2.5	8.6*	14.1	-1.4	9.8
CCOC(=O)c1[nH]c2ccc(F)cc2c1NC(=O)c1ccccc1C(=O)O	19.5	2.7	9.8*	7.0	2.6	-3.9
NC(=O)[C@@H]1CCCNc2c(I)cc([N+](=O)[O-])cc2C(=O)N[C@@H](CCCN=C(N)N)C(=O)N[C@@H](CCCN=C(N)N)C(=O)N1	8.9	11.6*	-0.3	0.2	46.5*	-8.3
COc1ccc(CN(C)S(=O)(=O)c2nnc(NC(=O)c3cccc(F)c3)s2)cc1OC	20.7	0.1	-3.9	15.7	-49.9	3.4
Cc1ccc(-c2nc3ccccc3o2)cc1NC(=O)c1ccc2c(c1)OCO2	-8.8	-1.6	-3.4	58.2*	-1.6	5.8
CCN(CC)C(=O)CSc1nc2nc(C)cc(C)c2c(=O)[nH]1	0.5	-3.8	0.7	13.8	-3.5	-4.0
CCOc1ccccc1CN1CCCC(C(=O)Nc2cccc(-n3cccn3)c2)C1 (centres undefined)	-14.7	-3.8	-0.1	32.4	38.8*	29.1
Cc1ccc(NC(=O)C(=O)NCCCN2CCCC2=O)cc1	nt	nt	nt	nt	nt	433.1*
N/N=C/C(=N\Nc1ccc(Cl)cc1)C(=O)c1ccncc1	nt	-3.4	8.8*	-14.8	-4.8	47.3
Cc1[nH]n(-c2ccc([N+](=O)[O-])cc2)c(=O)c1/C=N/N1CCOCC1	2.6	-0.2	-3.1	-8.5	11.4	-23.9
COc1ccc(C(=O)Nc2ccc(C(=O)NCCc3ccc(OC)c(OC)c3)cc2)cc1	3.0	0.8	1.1	60.0*	-11.1	124.7
O=C(CO/N=C/c1cccc([N+](=O)[O-])c1)Nc1ccc2ccccc2c1	38.8	-3.3	-3.0	1.3	7.1	338.0*
Cc1ccc(C)c(OCc2cc(C(=O)NC3CCN(Cc4ccccc4)CC3)no2)c1	18.6	-0.8	-0.8	-5.6	25.4	20.5
